Laboratory results as given in ChEMBL document CHEMBL3244074, “2-Indanpropionic acids: structural leads for prostaglandin F2alpha antagonist development” (J Med Chem, 1979).
The source made the active and inactive calls. No cut-off for these calls is given here.

Tests used:
Assay type in all cases: tissue-based
[1] = molecular target: Prostaglandin F2-alpha receptor (Mus musculus) (UniProt P43117); test: Antagonist activity at prostaglandin F2-alpha receptor in isolated Albino mouse ileum assessed as inhibition of acetylcholine-induced spasmogenic effect at 10^-4 M preincubated for 3 mins followed by acetylcholine challenge relative to control
Method in brief: (§1)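 Mouse ileum came from female albinos (20-25 g) killed by cervical dislocation and was held under 200 mg tension in 37 °C baths for isotonic recording, with 30-min equilibration. A control acetylcholine contraction was obtained, then three washes. Compound was in contact for 3 min before acetylcholine challenge and contraction recording. After 5 min there were three washes and the control response was redetermined.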

[2] = molecular target: Prostaglandin F2-alpha receptor (Mus musculus) (UniProt P43117); test: Antagonist activity at prostaglandin F2-alpha receptor in isolated Albino mouse ileum assessed as inhibition of KCl-induced spasmogenic effect at 10^-4 M preincubated for 3 mins followed by KCl challenge relative to control
Method in brief: (§2)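 Ileum sections were taken from female albino mice (20-25 g) killed by cervical dislocation and mounted in 37 °C baths under 200 mg tension, with isotonic contraction recording after a 30-min equilibration. A control contraction to KCl (54 mM bath) was followed by three washes. Compound was left on the tissue for 3 min, then KCl was re-added and the contraction recorded. After 5 min the tissue was washed three times and the control response repeated.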

[3] = molecular target: Prostaglandin F2-alpha receptor (Mus musculus) (UniProt P43117); test: Antagonist activity at prostaglandin F2-alpha receptor in isolated Albino mouse ileum assessed as inhibition of PGF2alpha-induced spasmogenic effect at 10^-4 M preincubated for 3 mins followed by PGF2alpha challenge relative to control
Method in brief: (§3)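 This used female albino mouse ileum (20-25 g animals, killed by cervical dislocation), recorded isotonically under 200 mg tension at 37 °C after 30-min equilibration. A control PGF2α contraction was obtained and the bath washed three times. Compound was applied for 3 min before PGF2α challenge, and the contraction was recorded. Washing three times after 5 min was followed by a repeat PGF2α control response.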

[4] = molecular target: Prostaglandin F2-alpha receptor (Mus musculus) (UniProt P43117); test: Antagonist activity at prostaglandin F2-alpha receptor in isolated Albino mouse ileum assessed as inhibition of acetylcholine-induced spasmogenic effect at; method in brief: as §1
[5] = molecular target: Prostaglandin F2-alpha receptor (Mus musculus) (UniProt P43117); test: Antagonist activity at prostaglandin F2-alpha receptor in isolated Albino mouse ileum assessed as inhibition of KCl-induced spasmogenic effect at; method in brief: as §2
[6] = molecular target: Prostaglandin F2-alpha receptor (Mus musculus) (UniProt P43117); test: Antagonist activity at prostaglandin F2-alpha receptor in isolated Albino mouse ileum assessed as inhibition of PGF2alpha-induced spasmogenic effect at; method in brief: as §3
[7] = molecular target: Prostaglandin F2-alpha receptor (Mus musculus) (UniProt P43117); test: Antagonist activity at prostaglandin F2-alpha receptor in isolated Albino mouse ileum assessed as inhibition of PGF2alpha-induced spasmogenic effect preincubated for 3 mins followed by PGF2alpha challenge followed by compound washout; method in brief: as §3
[8] = molecular target: Prostaglandin F2-alpha receptor (Mus musculus) (UniProt P43117); test: Antagonist activity at prostaglandin F2-alpha receptor in isolated Albino mouse ileum assessed as inhibition of acetylcholine-induced spasmogenic effect preincubated for 3 mins followed by acetylcholine challenge followed by compound washout; method in brief: as §1
[9] = molecular target: Prostaglandin F2-alpha receptor (Mus musculus) (UniProt P43117); test: Antagonist activity at prostaglandin F2-alpha receptor in isolated Albino mouse ileum assessed as inhibition of KCl-induced spasmogenic effect preincubated for 3 mins followed by KCl challenge followed by compound washout; method in brief: as §2
[10] = molecular target: Prostaglandin F2-alpha receptor (Mus musculus) (UniProt P43117); test: Antagonist activity at prostaglandin F2-alpha receptor in isolated Albino mouse ileum assessed as inhibition of acetylcholine-induced spasmogenic effect at 10^-3 M preincubated for 3 mins followed by acetylcholine challenge relative to control; method in brief: as §1
[11] = molecular target: Prostaglandin F2-alpha receptor (Mus musculus) (UniProt P43117); test: Antagonist activity at prostaglandin F2-alpha receptor in isolated Albino mouse ileum assessed as inhibition of KCl-induced spasmogenic effect at 10^-3 M preincubated for 3 mins followed by KCl challenge relative to control; method in brief: as §2
[12] = molecular target: Prostaglandin F2-alpha receptor (Mus musculus) (UniProt P43117); test: Antagonist activity at prostaglandin F2-alpha receptor in isolated Albino mouse ileum assessed as inhibition of PGF2alpha-induced spasmogenic effect at 10^-3 M preincubated for 3 mins followed by PGF2alpha challenge relative to control; method in brief: as §3
[13] = molecular target: Prostaglandin F2-alpha receptor (Mus musculus) (UniProt P43117); test: Antagonist activity at prostaglandin F2-alpha receptor in isolated Albino mouse ileum assessed as inhibition of PGF2alpha-induced spasmogenic effect at 5X10'-5 M preincubated for 3 mins followed by PGF2alpha challenge relative to control; method in brief: as §3
[14] = molecular target: Prostaglandin F2-alpha receptor (Mus musculus) (UniProt P43117); test: Antagonist activity at prostaglandin F2-alpha receptor in isolated Albino mouse ileum assessed as inhibition of KCl-induced spasmogenic effect at 5X10'-5 M preincubated for 3 mins followed by KCl challenge relative to control; method in brief: as §2
[15] = molecular target: Prostaglandin F2-alpha receptor (Mus musculus) (UniProt P43117); test: Antagonist activity at prostaglandin F2-alpha receptor in isolated Albino mouse ileum assessed as inhibition of acetylcholine-induced spasmogenic effect at 5X10'-5 M preincubated for 3 mins followed by acetylcholine challenge relative to control; method in brief: as §1
[16] = molecular target: Prostaglandin F2-alpha receptor (Mus musculus) (UniProt P43117); test: Antagonist activity at prostaglandin F2-alpha receptor in isolated Albino mouse ileum assessed as inhibition of PGF2alpha-induced spasmogenic effect at 3X10'-5 M preincubated for 3 mins followed by PGF2alpha challenge relative to control; method in brief: as §3
[17] = molecular target: Prostaglandin F2-alpha receptor (Mus musculus) (UniProt P43117); test: Antagonist activity at prostaglandin F2-alpha receptor in isolated Albino mouse ileum assessed as inhibition of acetylcholine-induced spasmogenic effect at 3X10'-5 M preincubated for 3 mins followed by acetylcholine challenge relative to control; method in brief: as §1
[18] = molecular target: Prostaglandin F2-alpha receptor (Mus musculus) (UniProt P43117); test: Antagonist activity at prostaglandin F2-alpha receptor in isolated Albino mouse ileum assessed as inhibition of KCl-induced spasmogenic effect at 3X10'-5 M preincubated for 3 mins followed by KCl challenge relative to control; method in brief: as §2

Prostaglandin F2-alpha receptor (Mus musculus), sequence (P43117 whole entry): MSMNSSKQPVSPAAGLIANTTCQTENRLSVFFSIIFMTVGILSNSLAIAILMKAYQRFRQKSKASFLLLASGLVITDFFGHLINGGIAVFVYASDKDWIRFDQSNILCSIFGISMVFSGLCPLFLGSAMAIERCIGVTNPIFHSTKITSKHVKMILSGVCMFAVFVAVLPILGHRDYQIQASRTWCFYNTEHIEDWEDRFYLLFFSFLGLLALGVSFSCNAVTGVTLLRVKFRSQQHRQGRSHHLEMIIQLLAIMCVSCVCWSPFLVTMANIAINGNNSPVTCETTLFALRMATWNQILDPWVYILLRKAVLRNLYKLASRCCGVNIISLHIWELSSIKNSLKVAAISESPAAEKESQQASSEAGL

Row | SMILES | inhibition [1] | inhibition [2] | inhibition [3] | inhibition [4] | inhibition [5] | inhibition [6] | inhibition [7] | inhibition [8] | inhibition [9] | inhibition [10] | inhibition [11] | inhibition [12] | inhibition [13] | inhibition [14] | inhibition [15] | inhibition [16] | inhibition [17] | inhibition [18]
1 | CCCC1(CCC(=O)O)Cc2cc3c(cc2C1)OCO3 | inactive | inactive | 20% | inactive | inactive | inactive | inactive | inactive | inactive | Active | Active | Active | – | – | – | – | – | –
2 | CCCC1(CCC(=O)O)Cc2cc(OCc3ccccc3)c(OCc3ccccc3)cc2C1=O (centres undefined) | 70% | 70% | Active | Active | Active | Active | inactive | inactive | inactive | Active | Active | Active | 90% | 50% | 35% | 80% | < 20% | 40%
3 | CCCC1(CCC(=O)O)Cc2ccc(OC)cc2C1=O (centres undefined) | inactive | inactive | 20% | inactive | inactive | inactive | inactive | inactive | inactive | Active | Active | Active | – | – | – | – | – | –
4 | CCCC1(CCC(=O)O)Cc2cc3c(cc2C1=O)OCO3 (centres undefined) | inactive | inactive | 20% | inactive | inactive | inactive | inactive | inactive | inactive | Active | Active | Active | – | – | – | – | – | –
